For orientation: inhibition means the change of the read-out against control, counted positive when it falls. What is called Inhibition is how much of the control response was suppressed. Read a high Inhibition as a response far below the control. By inhibition in vivo is commonly meant the relative decrease from the control value, in per cent. Low values mean a weak effect, high ones a strong effect.

The source of these data is ChEMBL document CHEMBL1126205, “Novel spirosuccinimides with incorporated isoindolone and benzisothiazole 1,1-dioxide moieties as aldose reductase inhibitors and antihyperglycemic agents” (1992).

Molecules are shown by their SMILES. Values joined by “and” are separate entries in the source; they are usually repeats but may differ in a detail not shown here. Equal entries are not always repeated. Active and inactive are the calls of the source. The calls are words filed in the database; no cut-off is given here.

Assay [1] relates to Mus musculus. Description: Antihyperglycemic activity was determined by measuring percent decrease in plasma glucose at 100 mg/kg/day. In kind it is functional. The method, boiled down:
(§1)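 Male db/db (C57BL/KsJ) mice, 4–6 per group, dosed at 100 mg/kg per day. Plasma glucose of the drug-treated group is expressed as percent decrease relative to a vehicle-treated control group. Values are mean ± SE, with p < 0.05 marked.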

For assay [2], the system named is Rattus norvegicus. Briefly: In vivo galactitol inhibitory activity measured by its ability to inhibit galactitol accumulation in lens at 94 mg/Kg/day; NS=not significant. In kind it is functional, organism-based. As to conditions: Lens of camera-type eye. Put shortly:
(§2)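 Rats (n = 6) fed 20% galactose for 4 days, with compound given in the diet at the stated daily dose. Galactitol accumulation was measured in lens, sciatic nerve and diaphragm, and % inhibition was taken versus the nontreated group. Means are from three to eight drug-treated tissue samples. Dunnett's multiple comparison test was applied, with p > 0.05 reported as not significant.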

The target in assay [3] is Aldo-keto reductase family 1 member B1 (Bos taurus) (UniProt P16116). Description: in vitro aldose reductase inhibitory activity measured by NADPH-dependent inhibition of glyceraldehyde reduction in a partially purified bovine lens preparation at 10e -7M conc.; g=no inhibitory activity. The method, boiled down: (§3)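 Partially purified aldose reductase from bovine lens. Inhibition of NADPH-dependent glyceraldehyde reduction was measured at a single test concentration. Values are % inhibition of enzymatic activity, mean of two determinations.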

The subject of assay [4] is Rattus norvegicus. Description: In vivo galactitol inhibitory activity measured by its ability to inhibit galactitol accumulation in sciatic nerve at 94 mg/kg/day; NS=not significant. In kind it is functional, organism-based. Put shortly: as §2
Assay [5] concerns the target Aldo-keto reductase family 1 member B1 (Bos taurus) (UniProt P16116). Description: in vitro aldose reductase inhibitory activity measured by NADPH-dependent inhibition of glyceraldehyde reduction in a partially purified bovine lens preparation at 10e -6M conc. The method, boiled down: as §3
For assay [6], the system named is Rattus norvegicus. Description: In vivo galactitol inhibitory activity measured by its ability to inhibit galactitol accumulation in lens at 25 mg/Kg/day. In kind it is functional, Lens of camera-type eye. Put shortly: (§4)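 Rats (n = 6) fed 20% galactose for 4 days, with compound given in the diet at the stated mg/kg per day. Galactitol accumulation in lens, sciatic nerve or diaphragm is scored as percent inhibition versus the non-treated group, as means of 3–8 drug-treated tissue samples. Dunnett's multiple comparison test applies; NS means p > 0.05.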

Assay [7] has as its system Rattus norvegicus. Description: In vivo galactitol inhibitory activity measured by its ability to inhibit galactitol accumulation in lens at 79 mg/Kg/day. To be noted: Lens of camera-type eye. In kind it is functional. Put shortly: as §2
In assay [8] the test system is Rattus norvegicus. Briefly: In vivo galactitol inhibitory activity measured by its ability to inhibit galactitol accumulation in diaphragm at 79 mg/Kg/day. In kind it is functional. Put shortly:
as §4

Assay [9] concerns Rattus norvegicus. Description: In vivo galactitol inhibitory activity measured by its ability to inhibit galactitol accumulation in sciatic nerve at 79 mg/Kg/day. In kind it is functional. The method, boiled down: as §2
Assay [10] has as its system Rattus norvegicus. Briefly: In vivo galactitol inhibitory activity measured by its ability to inhibit galactitol accumulation in lens at 53 mg/Kg/day. In kind it is functional, Lens of camera-type eye. Put shortly: as §4
Assay [11] relates to Mus musculus. Briefly: Antihyperglycemic activity measured as percent decrease in mice plasma glucose at 100 mg/Kg/day. In kind it is functional. The method, boiled down: as §1
Assay [12] has as its system Rattus norvegicus. Briefly: In vivo galactitol inhibitory activity measured by its ability to inhibit galactitol accumulation in lens at 6 mg/Kg/day. In kind it is functional, Lens of camera-type eye. The method, boiled down: as §4
Assay [13] deals with Rattus norvegicus. Description: In vivo galactitol inhibitory activity measured by its ability to inhibit galactitol accumulation in sciatic nerve at 101 mg/kg/day; NS=Not significant (% Inhibition). In kind it is functional, organism-based. The method, boiled down: as §2
For assay [14], the system named is Rattus norvegicus. Description: In vivo galactitol inhibitory activity measured by its ability to inhibit galactitol accumulation in diaphragm at 101 mg/kg/day. In kind it is functional. Put shortly:
as §4

In assay [15] the target is Aldo-keto reductase family 1 member B1 (Bos taurus) (UniProt P16116). Briefly: In vitro aldose reductase inhibitory activity measured by NADPH-dependent inhibition of glyceraldehyde reduction in a partially purified bovine lens preparation at 10E-7 M. The method, boiled down:
(§5)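 Aldose reductase partially purified from bovine lens. Inhibition of NADPH-dependent glyceraldehyde reduction is measured at the single stated concentration and reported as percent inhibition, the mean of two determinations.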

For assay [16] the target is unchanged. Description: In vitro aldose reductase inhibitory activity measured by NADPH-dependent inhibition of glyceraldehyde reduction in a partially purified bovine lens preparation at 10E-6 M. Put shortly: as §5
Assay [17] concerns Rattus norvegicus. Description: In vivo galactitol inhibitory activity measured by its ability to inhibit galactitol accumulation in lens at 101 mg/Kg/day; NS=Not significant (% Inhibition). As to conditions: Lens of camera-type eye. In kind it is functional, organism-based. The method, boiled down:
as §4

For assay [18], the system named is Rattus norvegicus. Description: In vivo galactitol inhibitory activity measured by its ability to inhibit galactitol accumulation in diaphragm at 10 mg/kg/day. In kind it is functional. The method, boiled down:
as §4

Assay [19] concerns Rattus norvegicus. Briefly: In vivo galactitol inhibitory activity measured by its ability to inhibit galactitol accumulation in lens at 10 mg/Kg/day. In kind it is functional. To be noted: Lens of camera-type eye. The method, boiled down:
as §4

The test system of assay [20] is Rattus norvegicus. Description: In vivo galactitol inhibitory activity measured by its ability to inhibit galactitol accumulation in sciatic nerve at 10 mg/kg/day. In kind it is functional. Put shortly: as §2
For assay [21], the system named is Rattus norvegicus. Briefly: In vivo galactitol inhibitory activity measured by its ability to inhibit galactitol accumulation in sciatic nerve at 3 mg/Kg/day; NS=Not significant (% Inhibition). In kind it is functional, organism-based. Put shortly: as §2
Assay [22] deals with Rattus norvegicus. Description: In vivo galactitol inhibitory activity measured by its ability to inhibit galactitol accumulation in sciatic nerve at 50 mg/Kg/day. In kind it is functional. Put shortly:
as §2

The subject of assay [23] is Rattus norvegicus. Description: In vivo galactitol inhibitory activity measured by its ability to inhibit galactitol accumulation in diaphragm at 50 mg/Kg/day. In kind it is functional. Put shortly:
as §4

In assay [24] the test system is Rattus norvegicus. Description: In vivo galactitol inhibitory activity measured by its ability to inhibit galactitol accumulation in diaphragm at 6 mg/Kg/day. In kind it is functional. The method, boiled down: as §4
The subject of assay [25] is Rattus norvegicus. Description: In vivo galactitol inhibitory activity measured by its ability to inhibit galactitol accumulation in sciatic nerve at 6 mg/Kg/day; NS=Not significant (% Inhibition). In kind it is functional, organism-based. Put shortly:
as §2

For assay [26], the system named is Rattus norvegicus. Briefly: In vivo galactitol inhibitory activity measured by its ability to inhibit galactitol accumulation in lens at 3 mg/Kg/day; NS=Not significant (% Inhibition). In kind it is functional, organism-based. As to conditions: Lens of camera-type eye. The method, boiled down:
as §4

The test system of assay [27] is Rattus norvegicus. Description: In vivo galactitol inhibitory activity measured by its ability to inhibit galactitol accumulation in sciatic nerve at 9 mg/Kg/day. In kind it is functional. Put shortly: as §2
Assay [28] has as its system Rattus norvegicus. Description: In vivo galactitol inhibitory activity measured by its ability to inhibit galactitol accumulation in lens at 6 mg/Kg/day; NS=Not significant (% Inhibition). In kind it is functional, organism-based. To be noted: Lens of camera-type eye. The method, boiled down:
as §4

Assay [29] relates to Rattus norvegicus. Briefly: In vivo galactitol inhibitory activity measured by its ability to inhibit galactitol accumulation in lens at 9 mg/Kg/day. To be noted: Lens of camera-type eye. In kind it is functional. Put shortly: as §2
The test system of assay [30] is Rattus norvegicus. Briefly: In vivo galactitol inhibitory activity measured by its ability to inhibit galactitol accumulation in diaphragm at 3 mg/Kg/day. In kind it is functional. Put shortly: as §4
Assay [31] relates to Rattus norvegicus. Briefly: In vivo galactitol inhibitory activity measured by its ability to inhibit galactitol accumulation in lens at 50 mg/Kg/day. In kind it is functional. As to conditions: Lens of camera-type eye. The method, boiled down: as §4
The subject of assay [32] is Rattus norvegicus. Description: In vivo galactitol inhibitory activity measured by its ability to inhibit galactitol accumulation in diaphragm at 9 mg/Kg/day. In kind it is functional. The method, boiled down:
as §4

Assay [33] has as its system Rattus norvegicus. Description: In vivo galactitol inhibitory activity measured by its ability to inhibit galactitol accumulation in lens at 66 mg/Kg/day. To be noted: Lens of camera-type eye. In kind it is functional. Put shortly:
as §2

The test system of assay [34] is Rattus norvegicus. Briefly: In vivo galactitol inhibitory activity measured by its ability to inhibit galactitol accumulation in sciatic nerve at 66 mg/Kg/day. In kind it is functional. Put shortly:
as §2

Assay [35] has as its system Rattus norvegicus. Briefly: In vivo galactitol inhibitory activity measured by its ability to inhibit galactitol accumulation in diaphragm at 66 mg/kg/day. In kind it is functional. Put shortly: as §4
Assay [36] deals with Rattus norvegicus. Description: In vivo galactitol inhibitory activity measured by its ability to inhibit galactitol accumulation in diaphragm at 73 mg/Kg/day. In kind it is functional. Put shortly:
as §4

The test system of assay [37] is Rattus norvegicus. Briefly: In vivo galactitol inhibitory activity measured by its ability to inhibit galactitol accumulation in sciatic nerve at 73 mg/Kg/day. In kind it is functional. The method, boiled down: as §2

Compound `CC1(COc2ccc(CC3SC(=O)NC3=O)cc2)CCCCC1` (centres undefined) [CIGLITAZONE] had a Decrease in [1] of 32%. Besides, the inhibition result in [2], in [3] and in assay [4] was “inactive” throughout. In [5], this compound gave an inhibition of 9%.

Regarding `CN1C(=O)c2ccc(Cl)cc2C12CC(=O)NC2=O` (stereo in doubt; 32), the Inhibition in assay [6] is 51% and 84% and 81%; in assay [10], 69% and 92% and 90%; in assay [12], 28% and 53%. Besides, the inhibition in vivo at 79 mg/kg/day in assay [7] came out at 81%; in [8], 92%; in assay [9], 80%. The compound further had a Decrease in [11] of less than 15%.

Regarding `O=C1CC2(C(=O)N1)c1ccccc1C(=O)N2Cc1ccc(Br)cc1F` (centres undefined), the inhibition result in [13] and in [17] was “inactive” in each case. The inhibition in vivo at 101 mg/kg/day in [14] was 30%. The inhibition in assay [15] turned out to be 7%; in [16], 54%. The same compound gave a Decrease in assay [11] of 36%.

`O=C1CC2(C(=O)N1)C(=O)N1CCOc3cc(Cl)cc2c31` (centres undefined): the results for the inhibition in vivo at 10 mg/kg/day in [18], in assay [19] and in assay [20] were 88%, 20% and 57%, respectively. Moreover, the inhibition is 32% in assay [15] and 66% in assay [16].

Consider `CN1C(=O)c2cc(Cl)c(Cl)cc2C12CC(=O)NC2=O` (centres undefined), for which the inhibition result in [21], in assay [25], in assay [26] and in [28] was “inactive” in each case. For the same compound, the inhibition in vivo at 50 mg/kg/day in assay [22] is 94%; in [23], 90%; in assay [31], 71%. This compound showed an inhibition in vivo at 6 mg/kg/day in assay [24] of 44%. Moreover, the inhibition in assay [15] came to 38%; in assay [16], 83%. Further, the inhibition in vivo at 9 mg/kg/day came to 25% in [27], 10% in [29] and 57% in [32]. The inhibition in vivo at 3 mg/kg/day in assay [30] is 25%. In [11], this compound gave a Decrease of 31%.

For `CN1C(=O)c2ccccc2C12CC(=O)NC2=O` (centres undefined), the inhibition in vivo at 66 mg/kg/day amounted to 32% in assay [33], 63% in assay [34] and 58% in assay [35]. The inhibition was 11% in [15] and 45% in assay [16]. Moreover, the Decrease in [11] is reported as less than 15%.

Compound `CCN1C(=O)c2ccccc2C12CC(=O)NC2=O` (centres undefined) yielded an inhibition in vivo at 66 mg/kg/day in assay [33] of 25%. In addition, the inhibition in vivo at 73 mg/kg/day was 62% in [36] and 47% in assay [37]. For the same compound, the inhibition in assay [15] turned out to be 0%; in assay [16], 21%.
